According to ChEMBL document CHEMBL4837210 (Eur J Med Chem, 2021):
The source made the active and inactive calls. The calls are words filed in the database; no cut-off is given here.

How the values were obtained:
Enterococcus faecalis = assay: Antibacterial activity against vancomycin-susceptible Enterococcus faecalis ATCC 29212 assessed as bacterial growth inhibition incubated for 24 hrs by CLSI protocol based broth microdilution method; type: functional
Bacillus pumilus [1] = assay: Ratio of MBC to MIC against penicillin-susceptible Bacillus pumilus CMCC 63202; type: functional
Summary of the method: (§1)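 MBC/MIC ratio from the broth microdilution MIC (24 h, 37 °C, MH broth) and the MBC (clear wells subcultured on tryptic soy agar, 24 h). A ratio ≤4 is read as bactericidal per CLSI.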

Staphylococcus aureus [2] = assay: Bactericidal activity against […] Staphylococcus aureus ATCC 25923 assessed as log reduction in colony forming unit at 2 times MIC after 24 hrs by time kill assay; type: functional
Summary of the method: (§2)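 Samples at 0, 3, 6, 9, 12 and 24 h were serially diluted in MH broth and plated on tryptic soy agar. CFU/mL from colony counts after 24 h at 37 °C.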

Pseudomonas aeruginosa [3] = assay: Inhibition of biofilm formation in Pseudomonas aeruginosa ATCC 27853 at 64 ug/ml incubated for 18 hrs by crystal violet staining based method; type: functional, organism-based; conditions: dose 64.0 µg/ml
Summary of the method: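 P. aeruginosa ATCC27853 was grown overnight in MH medium, washed and diluted to OD₆₂₀ 0.05, grown to mid-log (OD₆₂₀ 0.3–0.5), then rediluted to 0.05. Cultures were grown statically with compound at 37 °C for 18 h. Wells were washed with PBS, fixed in methanol for 15 min and stained with 0.1% crystal violet for 30 min. Stain was solubilized in 1% SDS and read at A540, in triplicate.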

Staphylococcus aureus [4] = assay: Bactericidal activity against […] Staphylococcus aureus ATCC 25923 assessed as reduction in colony forming unit at 0.5 times MIC by time kill assay; type: functional, organism-based; summary of the method: as §2
[5] = biological target: T1, Cell division protein FtsZ (Bacillus subtilis) (UniProt A5Z1V5); assay: Induction of Bacillus subtilis FtsZ polymerization by fluorescence spectrophotometry; conditions: dose 2.5-10 µg/ml, time 800.0 sec
T1 sequence (whole entry): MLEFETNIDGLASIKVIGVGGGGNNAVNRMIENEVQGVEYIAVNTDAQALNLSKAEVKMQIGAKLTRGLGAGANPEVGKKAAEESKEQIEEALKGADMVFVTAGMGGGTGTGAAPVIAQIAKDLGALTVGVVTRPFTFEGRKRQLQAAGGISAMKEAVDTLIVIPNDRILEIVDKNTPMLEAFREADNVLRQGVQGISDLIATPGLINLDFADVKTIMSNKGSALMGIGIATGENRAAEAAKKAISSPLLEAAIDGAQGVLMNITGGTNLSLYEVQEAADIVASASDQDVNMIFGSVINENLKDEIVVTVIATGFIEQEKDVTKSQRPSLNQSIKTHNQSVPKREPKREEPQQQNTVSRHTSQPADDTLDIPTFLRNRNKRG
Summary of the method: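 Light scattering of B. subtilis FtsZ in 20 mM Tris pH 7.4 with 20 mM KCl, 5 mM MgCl₂ and 0.01% Triton X-100. Protein was preincubated in a cuvette with vehicle (2% DMSO) or compound. GTP was added last (2 mM final), and scattering at excitation 411 nm / emission 430 nm was followed for 800 s.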

Staphylococcus aureus [6] = assay: Bactericidal activity against methicillin-resistant Staphylococcus aureus ATCC 43300 measured after 24 hrs by CLSI protocol based method; type: functional
Summary of the method: (§3)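 MBC after broth microdilution. After 24 h, aliquots from clear wells were plated on tryptic soy agar and incubated aerobically 24 h at 37 °C. MBC was the lowest concentration giving no colonies.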

[7] = tested on: Staphylococcus epidermidis; assay: Bactericidal activity against penicillin-resistant Staphylococcus epidermidis measured after 24 hrs by CLSI protocol based method; type: functional; summary of the method: as §3
Pseudomonas aeruginosa [8] = assay: Antibacterial activity against penicillin-susceptible Pseudomonas aeruginosa ATCC27853 assessed as bacterial growth inhibition incubated for 24 hrs by CLSI protocol based broth microdilution method; type: functional
Bacillus pumilus [9] = assay: Antibacterial activity against penicillin-susceptible Bacillus pumilus CMCC 63202 assessed as bacterial growth inhibition by broth dilution method; type: functional; conditions: time 24 hrs
Summary of the method: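 Broth microdilution in Mueller Hinton broth. A 0.5 McFarland suspension was diluted tenfold, giving an inoculum of 1.5 × 10⁷ cfu/mL. This was added to 2-fold serial compound dilutions from […]. Plates were incubated aerobically at 37 °C for 24 h. MIC was the lowest concentration with no visible turbidity.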

Bacillus pumilus [10] = assay: Induction of morphological changes in Bacillus pumilus CMCC 63202 assessed as alteration in length measured at 0.5 times MIC after 18 hrs by Phase contrast light microscope analysis (reference value: 1.2 to 3 micrometer); type: functional
Staphylococcus aureus [11] = assay: Bactericidal activity against erythromycin-susceptible Staphylococcus aureus ATCC 25923 measured after 24 hrs by CLSI protocol based method; type: functional; summary of the method: as §3
[12] = tested on: Staphylococcus epidermidis; assay: Ratio of MBC to MIC against penicillin-resistant Staphylococcus epidermidis; type: functional; summary of the method: as §1
Bacillus pumilus [13] = assay: Bactericidal activity against penicillin-susceptible Bacillus pumilus CMCC 63202 measured after 24 hrs by CLSI protocol based method; type: functional
Summary of the method: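 MBC followed on from the 24 h broth microdilution MIC plates. Aliquots from clear wells were spread on tryptic soy agar and incubated aerobically at 37 °C for 24 h. MBC was the minimum concentration giving no colonies.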

Staphylococcus aureus [14] = assay: In vivo antibacterial activity against […] Staphylococcus aureus ATCC 25923 infected in Kunming mouse assessed as reduction in viable bacterial cells at 5 mg/kg, administered 1 hr post bacterial infection and measured after 1 hr post compound treatment; type: functional, organism-based
Summary of the method: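 Kunming mice (~25 g, 6 per group) infected intravenously with 6 × 10⁷ CFU S. aureus ATCC25923 in 0.2 mL saline. About 1 h later, 1, 5 or 25 mg/kg was given intraperitoneally in 0.5 mL vehicle, with linezolid as reference. Orbital blood (100 µL) was taken before and 1 h after treatment, spread on MH agar and counted after 24 h.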

Staphylococcus aureus [15] = assay: Antibacterial activity against penicillin-resistant Staphylococcus aureus assessed as inhibition of bacterial growth measured by broth microdilution method; type: functional; conditions: time 24 hrs
Summary of the method: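 Broth microdilution MIC. A 0.5 McFarland suspension was diluted 10-fold and added at 1.5 × 10⁷ cfu/mL to 2-fold dilutions (0.125–64) in Mueller Hinton broth. Incubated aerobically 24 h at 37 °C. MIC was the lowest concentration with no visible turbidity.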

Staphylococcus aureus [16] = assay: Bactericidal activity against penicillin-resistant Staphylococcus aureus measured after 24 hrs by CLSI protocol based method; type: functional; summary of the method: as §3
[17] = biological target: T1, Cell division protein FtsZ (Bacillus subtilis); assay: Induction of Bacillus subtilis FtsZ polymerization assessed as formation of bundling of FtsZ protofilaments at 10 ug/ml after 20 mins by transmission electron microscopic analysis; conditions: dose 10.0 µg/ml
Summary of the method: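 B. subtilis FtsZ was incubated with or without compound for 20 min in Tris pH 7.4 polymerization buffer (KCl, MgCl₂, Triton X-100, GTP). Samples were applied to glow-discharged Formvar carbon-coated copper grids for 10 min, negatively stained with 1% phosphotungstic acid for 1 min, air-dried and imaged by TEM.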

Bacillus subtilis = assay: Ratio of MBC to MIC against penicillin-susceptible Bacillus subtilis ATCC 9372; type: functional
Summary of the method: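 Ratio of MBC to MIC, both measured by broth microdilution in MH broth (37 °C, 24 h); MBC was scored by subculturing clear wells onto tryptic soy agar for 24 h. Following CLSI, a ratio of 4 or less counts as bactericidal.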

[18] = tested on: Staphylococcus epidermidis; assay: Antibacterial activity against penicillin-resistant Staphylococcus epidermidis assessed as inhibition of bacterial growth measured by broth microdilution method; type: functional; conditions: time 24 hrs

Work on `C[n+]1c2ccccc2c(/C=C/c2ccc(C(C)(C)C)cc2)c2ccccc21.[I-]` yielded an MIC (Enterococcus faecalis) of 2 µg/mL, a Ratio (Bacillus pumilus [1]) of 4 and an Activity (Staphylococcus aureus [2]) of 2.43 CFU. For the same molecule, the inhibition (Pseudomonas aeruginosa [3]) was “inactive”, the MIC (Staphylococcus aureus [4]) was “inactive” and the Activity [5] was “Dose-Dependent Effect”. The MBC (Staphylococcus aureus [6]) was 4 µg/mL, the MIC [7] was 1 µg/mL and the MIC (Pseudomonas aeruginosa [8]) was > 64 µg/mL. The MIC (Bacillus pumilus [9]) was 0.5 µg/mL, the Activity (Bacillus pumilus [10]) was 20 um and the MBC (Staphylococcus aureus [11]) was 2 µg/mL. For the same molecule, the Ratio [12] was 1, the MBC (Bacillus pumilus [13]) was 2 µg/mL and the Activity (Staphylococcus aureus [14]) was “Active”. For the same molecule, the MIC (Staphylococcus aureus [15]) was 2 µg/mL, the MBC (Staphylococcus aureus [16]) was 4 µg/mL and the Activity [17] was “Active”. The Ratio (Bacillus subtilis) was 2 and the MIC [18] was 1 µg/mL.
